Measurements published in ChEMBL document CHEMBL1140127, “Enantiomeric propanolamines as selective N-methyl-D-aspartate 2B receptor antagonists” (J Med Chem, 2008).
The source made the active and inactive calls.

Key:
[1] = test system: Plasma; assay: Half life in rat plasma at 30 mg/kg, ip by LC-MS/MS analysis; format: ADME, organism-based; design: dose 30 mg/kg, route intraperitoneal; details: in vivo
How it was run: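 Fasted rats (n = 3 per dose) given 30 mg/kg ip in 2% dimethyl acetamide/98% 5% hydroxypropyl cyclodextrin. Plasma sampled at several time points up to 240 min and extracted with 5 volumes of cold acetonitrile. Parent compound measured by LC-MS/MS (MRM) against a standard curve to give plasma t1/2.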

[2] = test system: Neuron; assay: Inhibition of voltage-gated potassium current in E17 Sprague-Dawley rat neurons at 3 uM by whole cell patch clamp method; format: functional
[3] = test system: Rattus norvegicus; assay: Effect on locomotor activity in Sprague-Dawley rat at 300 mg/kg, ip; format: functional, organism-based; design: dose 300 mg/kg
How it was run: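 Sprague–Dawley rats, 100–200 g, habituated to the room for ≥30 min. Basal activity recorded for 1 h in infrared photobeam activity chambers. Animals then dosed ip and returned to the chamber for 2 h; total horizontal activity recorded. Daily controls were vehicle (negative) and 0.3 mg/kg MK-801 ip in saline (positive). ANOVA with Dunnett's post hoc test.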

[4] = organism: Mus musculus; assay: Inhibition of mouse NR2B(deltaATD) mutant receptor
[5] = test system: Rattus norvegicus; assay: Anticonvulsant activity in Sprague-Dawley rat assessed as inhibition of electroshock-induced tonic hind limb extension at 30 mg/kg, ip administered 30 mins before electroshock; format: functional, organism-based; design: dose 30 mg/kg; details: Hindlimb
How it was run: (§1)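 Male Sprague–Dawley rats, 100–125 g, with 1% lidocaine dropped into each conjunctiva before maximal electroshock. Compound given ip in DMSO 30 min before the stimulus. Tested on three consecutive days: untreated on days 1 and 3, compound on day 2. Duration of tonic hind limb extension scored visually. Vehicle served as negative control and carbamazepine 60 mg/kg as positive control. ANOVA with Bonferroni post hoc test.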

[6] = target: Glutamate receptor 3 (Rattus norvegicus) (UniProt P19492); assay: Inhibition of rat recombinant GluR3 expressed in Xenopus oocytes assessed as inhibition of kainate-induced evoked current at 3 uM by two electrode voltage clamp method; format: cell-based; details: Oocyte
How it was run: (§2)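 Xenopus oocytes injected with 5–10 ng rat receptor cRNA and kept in Barth's solution at 18 °C. Two-electrode voltage clamp at −40 mV and 23 °C, 2–7 days after injection, in 90 NaCl/1 KCl/10 HEPES/0.5 BaCl2 mM at pH 7.3 or 7.6. Agonists: 50 μM kainate for GluR3, GluR4 and GluR2/3; 3 nM domoate for GluR6; 100 μM AMPA for GluR6/KA1. Current expressed as % of control; paired t test.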

[7] = Inhibition of sodium channel
How it was run: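 Rat cortical neurons cultured from E17 embryos and recorded at 5–10 days by whole-cell patch clamp at 23 °C. Holding −60 mV with 100 ms steps, in the presence of bicuculline, CNQX and DL-APV. Tetrodotoxin-sensitive Na+ current measured at −10 mV; mean compared by paired t test.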

[8] = Protein binding in mouse plasma; format: ADME, cell-free; details: read-out: PPB (converted)
[9] = target: Glutamate NMDA receptor; GRIN1/GRIN2B (Homo sapiens) (UniProt Q05586+Q13224); assay: Inhibition of human NR1/NR2B receptor
[10] = test system: Mus musculus; assay: Neuroprotective effect against middle cerebral artery occlusion-induced transient focal ischemia in C57BL/6 mouse at 30 mg/kg, ip administered 30 mins before occlusion; format: functional; details: route intraperitoneal
How it was run: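 Male C57BL/6 mice, 3–5 months, under 2% isoflurane at 37 °C. Left MCA occluded with an intraluminal suture for 30 min, confirmed by laser Doppler flow below 20%. Injection ip (10 mL/kg) given 30 min before occlusion. After 24 h, brains cut into 2 mm sections and stained with 2% TTC; infarct volume thresholded and edema-corrected. Operator blinded; Mann–Whitney test.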

[11] = target: Glutamate receptor ionotropic, kainate 2 (Rattus norvegicus) (UniProt P42260); assay: Inhibition of rat recombinant GluR6/KA1 expressed in Xenopus oocytes assessed as inhibition of AMPA-induced evoked current at 3 uM by two electrode voltage clamp method; format: cell-based; details: Oocyte; how it was run: as §2
[12] = target: Glutamate NMDA receptor; Grin1/Grin2c (Rattus norvegicus) (UniProt P35439+Q00961); assay: Inhibition of rat recombinant NR1/NR2C receptor expressed in Xenopus oocytes assessed as inhibition of glutamate and glycine-induced evoked current at 3uM by two electrode voltage clamp method; format: cell-based; details: Oocyte
[13] = target: Sodium-dependent noradrenaline transporter (Homo sapiens, UniProt P23975); assay: Binding affinity to norepinephrine transporter
[14] = Protein binding in human plasma; format: ADME, cell-free; details: read-out: PPB (converted)
[15] = test system: Cortical neurone; assay: Neuroprotective effect against NMDA-induced toxicity in Sprague-Dawley rat cultured cortical neurons assessed as LDH release pretreated 15 mins before NMDA treatment assessed after 16 to 24 hrs by spectrophotometry; format: functional
How it was run: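 Rat cortical cultures (E16–E19) used at 9–12 days. Cells pretreated 15 min in ACSF at pH 7.6, then exposed 10 min at room temperature to 100 μM NMDA plus 10 μM glycine with compound present. Washed with D-APV/CNQX. LDH release measured 16–24 h later as a fraction of total. Scaled between the D-APV minimum and the NMDA maximum; cultures with <10% death discarded.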

[16] = test system: Neuron; assay: Inhibition of tetrodotoxin-sensitive voltage-gated sodium current in E17 Sprague-Dawley rat neurons at 3 uM at holding potential of […] by whole cell patch clamp method; format: functional
[17] = target: Ionotropic glutamate receptor NMDA 1/2D (Rattus norvegicus) (UniProt P35439+Q62645); assay: Inhibition of rat recombinant NR1/NR2D receptor expressed in Xenopus oocytes assessed as inhibition of glutamate and glycine-induced evoked current at 3uM by two electrode voltage clamp method; format: cell-based; details: Oocyte
[18] = target: Glutamate receptor ionotropic, kainate 2 (Rattus norvegicus) (UniProt P42260); assay: Inhibition of rat recombinant GluR6 expressed in Xenopus oocytes assessed as inhibition of domoate-induced evoked current at 3 uM by two electrode voltage clamp method; format: cell-based; details: Oocyte; how it was run: as §2
[19] = test system: Brain; assay: Drug level in rat brain at 30 mg/kg, ip by LC-MS/MS analysis; format: ADME, organism-based; design: dose 30 mg/kg, route intraperitoneal
How it was run: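 Rats, n = 3 per dose, given 30 mg/kg ip in 2% dimethyl acetamide/98% 5% 2-hydroxypropyl cyclodextrin after overnight fasting. Brain weighed and homogenized on ice in 50 mM phosphate buffer. Homogenate extracted with 5 volumes of cold acetonitrile, then centrifuged. Parent compound quantified by LC-MS/MS in MRM mode against a standard curve.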

[20] = target: Glutamate receptor 4 (Rattus norvegicus) (UniProt P19493); assay: Inhibition of rat recombinant GluR4 expressed in Xenopus oocytes assessed as inhibition of kainate-induced evoked current at 3 uM by two electrode voltage clamp method; format: cell-based; details: Oocyte; how it was run: as §2
[21] = test system: Rattus norvegicus; assay: Anticonvulsant activity in Sprague-Dawley rat assessed as inhibition of electroshock-induced tonic hind limb extension at 100 mg/kg, ip administered 30 mins before electroshock; format: functional, organism-based; design: dose 100 mg/kg; details: Hindlimb; how it was run: as §1
[22] = target: Glutamate NMDA receptor; Grin1/Grin2a (Rattus norvegicus) (UniProt P35439+Q00959); assay: Inhibition of rat recombinant NR1/NR2A receptor expressed in Xenopus oocytes assessed as inhibition of glutamate and glycine-induced evoked current at 3uM by two electrode voltage clamp method; format: cell-based; details: Oocyte
[23] = Inhibition of N-type calcium channel

Glutamate receptor ionotropic, kainate 2 (Rattus norvegicus), sequence (P42260 whole entry): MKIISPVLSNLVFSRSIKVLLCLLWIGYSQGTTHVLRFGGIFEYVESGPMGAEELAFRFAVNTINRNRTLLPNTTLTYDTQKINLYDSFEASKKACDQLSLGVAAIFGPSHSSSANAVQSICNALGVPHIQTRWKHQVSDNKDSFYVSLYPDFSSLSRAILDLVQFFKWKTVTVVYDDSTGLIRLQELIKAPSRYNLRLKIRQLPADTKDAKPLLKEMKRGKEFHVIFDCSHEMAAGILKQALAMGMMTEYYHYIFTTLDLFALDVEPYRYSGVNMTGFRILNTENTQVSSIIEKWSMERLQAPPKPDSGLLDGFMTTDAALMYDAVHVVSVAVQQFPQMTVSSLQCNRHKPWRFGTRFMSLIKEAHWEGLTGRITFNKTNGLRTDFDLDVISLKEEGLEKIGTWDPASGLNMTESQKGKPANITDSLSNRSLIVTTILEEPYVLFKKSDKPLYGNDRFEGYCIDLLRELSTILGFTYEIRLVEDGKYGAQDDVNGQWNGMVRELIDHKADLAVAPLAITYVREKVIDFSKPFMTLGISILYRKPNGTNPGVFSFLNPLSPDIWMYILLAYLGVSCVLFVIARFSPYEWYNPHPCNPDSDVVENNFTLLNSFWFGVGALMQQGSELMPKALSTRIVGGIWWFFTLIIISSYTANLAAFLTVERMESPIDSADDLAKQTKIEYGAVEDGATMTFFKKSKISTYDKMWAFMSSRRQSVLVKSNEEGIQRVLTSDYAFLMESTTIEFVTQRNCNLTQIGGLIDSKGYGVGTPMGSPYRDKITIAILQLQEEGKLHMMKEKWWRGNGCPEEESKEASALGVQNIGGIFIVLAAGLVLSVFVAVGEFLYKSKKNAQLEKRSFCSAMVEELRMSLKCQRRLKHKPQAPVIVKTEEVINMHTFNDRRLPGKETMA
Glutamate receptor 4 (Rattus norvegicus), sequence (P19493 whole entry): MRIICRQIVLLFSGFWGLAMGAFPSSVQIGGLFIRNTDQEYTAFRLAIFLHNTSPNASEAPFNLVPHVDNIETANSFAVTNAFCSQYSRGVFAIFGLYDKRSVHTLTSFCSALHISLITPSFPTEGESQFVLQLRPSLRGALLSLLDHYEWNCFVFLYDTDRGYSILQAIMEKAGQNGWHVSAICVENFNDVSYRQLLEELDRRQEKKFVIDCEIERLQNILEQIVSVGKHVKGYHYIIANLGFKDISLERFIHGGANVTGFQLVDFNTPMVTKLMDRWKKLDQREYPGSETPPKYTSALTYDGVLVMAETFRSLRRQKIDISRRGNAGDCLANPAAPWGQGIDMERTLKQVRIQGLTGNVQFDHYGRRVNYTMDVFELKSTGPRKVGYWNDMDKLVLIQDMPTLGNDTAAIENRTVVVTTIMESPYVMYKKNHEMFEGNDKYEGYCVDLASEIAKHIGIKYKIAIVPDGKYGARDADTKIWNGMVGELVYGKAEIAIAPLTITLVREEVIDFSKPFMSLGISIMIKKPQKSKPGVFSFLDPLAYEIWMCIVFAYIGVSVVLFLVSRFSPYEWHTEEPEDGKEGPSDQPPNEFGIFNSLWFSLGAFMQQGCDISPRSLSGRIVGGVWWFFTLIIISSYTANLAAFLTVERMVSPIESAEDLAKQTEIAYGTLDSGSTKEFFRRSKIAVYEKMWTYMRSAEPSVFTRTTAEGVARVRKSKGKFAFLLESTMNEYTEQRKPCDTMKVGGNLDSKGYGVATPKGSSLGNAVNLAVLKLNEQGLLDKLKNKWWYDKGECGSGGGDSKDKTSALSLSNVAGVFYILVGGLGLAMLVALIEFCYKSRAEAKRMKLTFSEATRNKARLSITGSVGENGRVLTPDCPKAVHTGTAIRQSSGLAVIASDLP
Glutamate receptor 3 (Rattus norvegicus), sequence (P19492 whole entry): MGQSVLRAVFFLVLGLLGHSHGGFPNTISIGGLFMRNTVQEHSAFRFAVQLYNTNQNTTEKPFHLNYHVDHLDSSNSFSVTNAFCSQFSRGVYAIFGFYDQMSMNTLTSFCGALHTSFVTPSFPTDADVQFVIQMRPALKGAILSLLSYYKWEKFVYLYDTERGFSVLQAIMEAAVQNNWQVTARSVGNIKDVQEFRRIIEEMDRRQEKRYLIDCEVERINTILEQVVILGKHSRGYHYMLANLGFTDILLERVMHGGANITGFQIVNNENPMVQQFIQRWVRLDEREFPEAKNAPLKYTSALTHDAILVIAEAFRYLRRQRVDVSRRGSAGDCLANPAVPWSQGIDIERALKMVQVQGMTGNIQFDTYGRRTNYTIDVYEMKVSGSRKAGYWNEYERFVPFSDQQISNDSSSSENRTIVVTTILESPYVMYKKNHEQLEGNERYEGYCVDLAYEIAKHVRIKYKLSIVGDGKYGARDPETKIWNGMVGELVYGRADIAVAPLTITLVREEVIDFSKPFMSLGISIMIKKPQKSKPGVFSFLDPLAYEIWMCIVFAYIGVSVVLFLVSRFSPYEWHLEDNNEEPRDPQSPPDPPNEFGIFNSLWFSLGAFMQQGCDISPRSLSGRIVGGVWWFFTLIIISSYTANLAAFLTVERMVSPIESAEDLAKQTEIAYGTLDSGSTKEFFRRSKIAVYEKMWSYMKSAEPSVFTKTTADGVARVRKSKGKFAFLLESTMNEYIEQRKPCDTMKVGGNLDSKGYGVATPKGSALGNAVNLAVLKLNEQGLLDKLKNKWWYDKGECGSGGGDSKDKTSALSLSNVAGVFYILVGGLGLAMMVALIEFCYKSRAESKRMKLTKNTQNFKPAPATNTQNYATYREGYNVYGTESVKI
Sodium-dependent noradrenaline transporter, sequence (P23975 whole entry): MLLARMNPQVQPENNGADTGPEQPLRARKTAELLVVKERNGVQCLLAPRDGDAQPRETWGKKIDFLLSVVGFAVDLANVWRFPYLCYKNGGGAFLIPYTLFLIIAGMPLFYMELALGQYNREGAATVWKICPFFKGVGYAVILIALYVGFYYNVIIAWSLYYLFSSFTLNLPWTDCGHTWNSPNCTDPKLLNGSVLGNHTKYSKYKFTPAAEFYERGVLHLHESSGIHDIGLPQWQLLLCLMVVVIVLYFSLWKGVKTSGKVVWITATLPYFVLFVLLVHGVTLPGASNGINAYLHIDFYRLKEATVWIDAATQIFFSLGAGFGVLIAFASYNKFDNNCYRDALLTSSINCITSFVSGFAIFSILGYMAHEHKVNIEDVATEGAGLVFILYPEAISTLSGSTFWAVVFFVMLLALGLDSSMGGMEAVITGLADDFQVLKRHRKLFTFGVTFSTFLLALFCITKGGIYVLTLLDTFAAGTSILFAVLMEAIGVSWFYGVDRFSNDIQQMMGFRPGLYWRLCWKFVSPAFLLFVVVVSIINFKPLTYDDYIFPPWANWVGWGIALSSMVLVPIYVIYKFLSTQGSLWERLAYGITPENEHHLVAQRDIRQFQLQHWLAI

## CS(=O)(=O)Nc1ccc(OC[C@@H](O)CNCCc2ccc(Cl)c(Cl)c2)cc1
[1]
  t1/2: 1.1 h
[2]
  Activity: 0.72 nanoampere
[3]
  Activity: inactive
[4]
  Activity: inactive
[5]
  Activity: inactive
[6]
  Activity: inactive
[7]
  IC50: > 5000 nM
[8]
  fraction unbound: 0.12
[9]
  Activity: 53 nM
[10]
  Activity: >30%
[11]
  Activity: inactive
[12]
  Activity: inactive
[13]
  IC50: 500 nM
[14]
  fraction unbound: 0.02
[15]
  Activity: Dose-dependent effect
[16]
  Activity: 1.27 nanoampere
[17]
  Activity: inactive
[18]
  Activity: inactive
[19]
  concentration: 170 nM
[20]
  Activity: inactive
[21]
  Activity: Active
[22]
  Activity: inactive
[23]
  IC50: > 5000 nM
